Published values pooled from the literature.
EGFR del752-759: Epidermal growth factor receptor (EGFR, Homo sapiens, UniProt P00533, del752-759)
EGFR del746-750: Epidermal growth factor receptor (EGFR, Homo sapiens, UniProt P00533, del746-750)
EGFR: Epidermal growth factor receptor (EGFR, Homo sapiens, UniProt P00533)
EGFR L858R: Epidermal growth factor receptor (EGFR, Homo sapiens, UniProt P00533, L858R)
EGFR G719S: Epidermal growth factor receptor (EGFR, Homo sapiens, UniProt P00533, G719S)
EGFR T790M: Epidermal growth factor receptor (EGFR, Homo sapiens, UniProt P00533, T790M)
EGFR L861Q: Epidermal growth factor receptor (EGFR, Homo sapiens, UniProt P00533, L861Q)
EGFR L858R/T790M: Epidermal growth factor receptor (EGFR, Homo sapiens, UniProt P00533, L858R/T790M)

SMILES	target	observed	technique	concentration	remaining binding
CN(c1ccnc(CNc2nc(Nc3ccc4c(c3)CC(=O)N4)ncc2C(F)(F)F)n1)S(C)(=O)=O	EGFR del752-759	cell-free assay	competition with immobilised ligand	1 µM	76%
Cc1cnc(Nc2ccc(C(=O)N3CCC(N4CCCC4)CC3)cc2)nc1-c1cc2ccccc2s1	EGFR del746-750	binding	competition with immobilised ligand	1 µM	100%
COc1cnc(Nc2cccc(S(N)(=O)=O)c2)nc1N1CCN(c2ccccc2)C(=O)C1	EGFR	binding	competition with immobilised ligand	1 µM	100%
CN(C)c1ncc(F)c(-c2cnn3ncccc23)n1	EGFR	binding	–	1 µM	82%
O=C(NCCCN1CCOCC1)c1ccc(Nc2ncc(Cl)c(-c3ccc(Cl)s3)n2)cc1	EGFR L858R	binding	competition with immobilised ligand	1 µM	82%
COc1ccnn2ncc(-c3ccnc(N(C)C)n3)c12	EGFR G719S	binding	–	1 µM	96%
O=C(c1ccc(Nc2ncc(Cl)c(-c3ccc(Cl)s3)n2)cc1)N1CCC(N2CCCC2)CC1	EGFR G719S	binding	competition with immobilised ligand	1 µM	96%
CN(C)c1nccc(-c2cnc3ncccn23)n1	EGFR G719S	binding	–	1 µM	84%
O=C(c1ccc(Nc2nccc(-c3cc4ccccc4s3)n2)cc1)N1CCC(N2CCCC2)CC1	EGFR del752-759	binding	competition with immobilised ligand	1 µM	93%
CCN1CCN(Cc2ccc(C(=O)Nc3ccc(C)c(Oc4ccc5c(c4)CC(=O)N5)c3)cc2C(F)(F)F)CC1	EGFR del746-750	binding	competition with immobilised ligand	1 µM	99%
CN(CCCC(F)(F)F)c1nccc(-c2cnn3ncccc23)n1	EGFR G719S	binding	–	1 µM	98%
CNC(=O)[C@@H]1CC[C@@H](n2c(-c3ccc4cnccc4c3)nc3ccc(C(=O)NCc4cccc(C(N)=O)c4)cc32)C1	EGFR T790M	binding	competition with immobilised ligand	1 µM	72%
c1cncc(-c2cccc(Nc3nccc(NC4CCCCC4)n3)c2)c1	EGFR	binding	competition with immobilised ligand	10 µM	56%
C[C@H]1CCN(c2nccc(-c3cnn4ncccc34)n2)C1	EGFR L858R	binding	–	1 µM	100%
O=C(c1ccc(Nc2ncc(Cl)c(-c3cc4ccccc4s3)n2)cc1)N1CCC(N2CCCC2)CC1	EGFR L861Q	binding	competition with immobilised ligand	1 µM	92%
COc1cc(-c2cn(C3CCc4c(F)cccc4N(CC(F)(F)F)C3=O)nn2)ccc1-n1cnc(C)c1 (centres unmarked)	EGFR L858R	cell-free assay	competition with immobilised ligand	1 µM	100%
CC1CCCN1c1nccc(-c2cnn3ncccc23)n1 (centres unmarked)	EGFR T790M	binding	–	1 µM	100%
CCS(=O)(=O)c1cc2cc(C[C@](O)(CC(C)(C)c3ccc(F)cc3C(N)=O)C(F)(F)F)[nH]c2cn1	EGFR T790M	cell-free assay	competition with immobilised ligand	1 µM	78%
O=C(NCCCN1CCOCC1)c1ccc(Nc2nccc(-c3cc4ccccc4s3)n2)cc1	EGFR L861Q	binding	competition with immobilised ligand	1 µM	99%
CC(=O)N1CCC(c2ccc(C(=O)NC(=N)N)cc2C(F)(F)F)CC1	EGFR L861Q	cell-free assay	competition with immobilised ligand	1 µM	91%
O=C(NCC1CCOCC1)c1n[nH]cc1NC(=O)c1c(F)cccc1F	EGFR L858R/T790M	binding	competition with immobilised ligand	1 µM	97%
CN(C(=O)c1ccccc1)c1cc(N(C)c2ccc3c(c2)CCc2ccc(C(=O)NCCN4CCOCC4)cc2C3=O)ccc1F	EGFR L861Q	cell-free assay	competition with immobilised ligand	1 µM	100%
COc1cnc(Nc2cccc(S(N)(=O)=O)c2)nc1N1CCN(c2ccccc2)CC1	EGFR G719S	binding	competition with immobilised ligand	1 µM	100%
O=C(NC[C@@H]1[C@H]2CN(C(=O)OCc3cc(C(F)(F)F)cc(C(F)(F)F)c3)C[C@@H]12)c1ccc2[nH]nnc2c1	EGFR L858R/T790M	cell-free assay	competition with immobilised ligand	1 µM	80%
O=C(Nc1c[nH]nc1C(=O)NC1CCNCC1)c1cc(F)cc(F)c1	Epidermal growth factor receptor (EGFR, Homo sapiens, UniProt P00533, G719C)	binding	competition with immobilised ligand	1 µM	100%
Cn1nc(C(=O)NCc2ccc(C(=O)O)cc2)cc1-c1ccc2[nH]ccc2c1	EGFR L861Q	cell-free assay	competition with immobilised ligand	0.1 µM	69%
Nc1ncc2c(n1)-c1c([nH]c3ccc(C#CC4CC4)cc13)CCCC2	EGFR del746-750	binding	competition with immobilised ligand	1 µM	72%
c1cnn2ncc(-c3ccnc(N4CCC45COC5)n3)c2c1	EGFR G719S	binding	–	1 µM	100%
C[C@@]1(Cc2ccc(C#N)cc2)C(=O)N(c2cc(Cl)cc(Cl)c2)c2ncc(C(=O)NC3(c4nc(C5CCC5)no4)CC3)n21	Epidermal growth factor receptor (EGFR, Homo sapiens, UniProt P00533, del747-752/P753S)	cell-free assay	competition with immobilised ligand	1 µM	58%
